Test results from ChEMBL document CHEMBL1126824, “Discovery of a novel class of potent HIV-1 protease inhibitors containing the (R)-(hydroxyethyl)urea isostere” (J Med Chem, 1993).

Each molecule was assayed on CEM (Homo sapiens) (assay: Toxic dose required for 50% in uninfected cells). Conditions: not given.

Point of comparison: `CC(C)CN(C[C@@H](O)[C@H](Cc1ccccc1)NC(=O)[C@H](CC(N)=O)NC(=O)c1ccc2ccccc2n1)C(=O)NC(C)(C)C` [TELINAVIR], TD50 50 µM. Against it:
- CC(C)(C)NC(=O)N(Cc1ccncc1)C[C@@H](O)[C@H](Cc1ccccc1)NC(=O)[C@H](CC(N)=O)NC(=O)c1ccc2ccccc2n1 — 6-fold higher, 300 µM
- CC(C)(C)NC(=O)N(Cc1ccccc1)C[C@@H](O)[C@H](Cc1ccccc1)NC(=O)[C@H](CC(N)=O)NC(=O)c1ccc2ccccc2n1 — 14-fold higher, 700 µM
- CC(C)CCN(C[C@@H](O)[C@H](Cc1ccccc1)NC(=O)[C@H](CC(N)=O)NC(=O)c1ccc2ccccc2n1)C(=O)NC(C)(C)C — the same, 50 µM

What follows are molecules tested against Human immunodeficiency virus type 1 protease (Human immunodeficiency virus 1) (UniProt Q72874) (assay: Inhibition of HIV-1 Protease). Conditions: concentration not given here.
Design: concentration or dose not given beside the values
Procedure, shortened: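 Continuous fluorometric cleavage of 2-(aminobenzoyl)-Thr-Ile-Nle-Phe(p-NO2)-Gln-ArgNH2 (Km = 37 μM); IC50 determined, with MVT-101 (Ac-Thr-Ile-Nle[CH2NH]Nle-Gln-ArgNH2) as positive control.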

`CCCCNC(=O)N(CC(C)C)C[C@H](O)[C@H](Cc1ccccc1)NC(=O)[C@H](CC(N)=O)NC(=O)OCc1ccccc1` and `CNC(=O)N(CC(C)C)C[C@H](O)[C@H](Cc1ccccc1)NC(=O)[C@H](CC(N)=O)NC(=O)OCc1ccccc1` cannot be ordered by inhibition: under 50% for the first, under 50% for the second.

`CNC(=O)N(C)C[C@H](O)[C@H](Cc1ccccc1)NC(=O)[C@H](CC(N)=O)NC(=O)OCc1ccccc1` and `CNC(=O)N(C)C[C@@H](O)[C@H](Cc1ccccc1)NC(=O)[C@H](CC(N)=O)NC(=O)OCc1ccccc1` cannot be ordered by inhibition: under 50% for the first, under 50% for the second.

`CCCCNC(=O)N(C)C[C@@H](O)[C@H](Cc1ccccc1)NC(=O)[C@H](CC(N)=O)NC(=O)OCc1ccccc1` and `CCCCNC(=O)N(C)C[C@H](O)[C@H](Cc1ccccc1)NC(=O)[C@H](CC(N)=O)NC(=O)OCc1ccccc1` cannot be ordered by inhibition: under 50% for the first, under 50% for the second.

The molecules below were run against T1, Human immunodeficiency virus type 1 protease (Human immunodeficiency virus 1, UniProt Q72874) (assay: Compounds were tested for their concentration to inhibit the HIV-1 Protease). Conditions: not given.
Procedure, shortened: (§1)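 Continuous fluorometric HIV-1 protease assay. Substrate 2-(aminobenzoyl)-Thr-Ile-Nle-Phe(p-NO₂)-Gln-ArgNH₂ (Km = 37 μM). MVT-101 (Ac-Thr-Ile-Nle[CH₂NH]Nle-Gln-ArgNH₂) served as positive control. IC₅₀ values were determined from inhibition of substrate cleavage; compounds giving under 50% inhibition at 10 μM were flagged.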

Work on `CNC(=O)N(CC(C)C)C[C@@H](O)[C@H](Cc1ccccc1)NC(=O)[C@H](CC(N)=O)NC(=O)OCc1ccccc1` yielded an IC50 of 1500 nM.

The molecules below were run against T1, Human immunodeficiency virus type 1 protease (assay: Inhibition of HIV-1 Protease.). Conditions: not given.
Procedure, shortened: as §1

Point of comparison: `CC(C)CCN(C[C@@H](O)[C@H](Cc1ccccc1)NC(=O)[C@H](CC(N)=O)NC(=O)c1ccc2ccccc2n1)C(=O)NC(C)(C)C`, IC50 3 nM. Against it:
- CC(C)(C)NC(=O)N(Cc1ccccc1)C[C@@H](O)[C@H](Cc1ccccc1)NC(=O)[C@H](CC(N)=O)NC(=O)OCc1ccccc1 — 6.3-fold higher, 19 nM
- CC(C)(C)NC(=O)N(CC1CCCCC1)C[C@@H](O)[C@H](Cc1ccccc1)NC(=O)[C@H](CC(N)=O)NC(=O)OCc1ccccc1 — 9.7-fold higher, 29 nM
- CC(C)(C)NC(=O)N(Cc1ccncc1)C[C@@H](O)[C@H](Cc1ccccc1)NC(=O)[C@H](CC(N)=O)NC(=O)c1ccc2ccccc2n1 — 6.3-fold higher, 19 nM
- CC(C)CCN(C[C@@H](O)[C@H](Cc1ccccc1)NC(=O)[C@H](CC(N)=O)NC(=O)OCc1ccccc1)C(=O)NC(C)(C)C — 4.3-fold higher, 13 nM
- CC(C)(C)NC(=O)N(Cc1ccccc1)C[C@@H](O)[C@H](Cc1ccccc1)NC(=O)[C@H](CC(N)=O)NC(=O)c1ccc2ccccc2n1 — the same, 3 nM
- CC(C)CN(C[C@@H](O)[C@H](Cc1ccccc1)NC(=O)[C@H](CC(N)=O)NC(=O)OCc1ccccc1)C(=O)NC(C)(C)C — 12-fold higher, 35 nM
- CC(C)CN(C[C@@H](O)[C@H](Cc1ccccc1)NC(=O)[C@H](CC(N)=O)NC(=O)c1ccc2ccccc2n1)C(=O)NC(C)(C)C [TELINAVIR] — 2-fold higher, 6 nM
- CC(C)CN(C[C@H](O)[C@H](Cc1ccccc1)NC(=O)[C@H](CC(N)=O)NC(=O)OCc1ccccc1)C(=O)NC(C)(C)C — 18000-fold higher, 54000 nM
- CCCCNC(=O)N(CC(C)C)C[C@@H](O)[C@H](Cc1ccccc1)NC(=O)[C@H](CC(N)=O)NC(=O)c1ccc2ccccc2n1 — 42-fold higher, 126 nM
- CCCNC(=O)N(CC(C)C)C[C@@H](O)[C@H](Cc1ccccc1)NC(=O)[C@H](CC(N)=O)NC(=O)OCc1ccccc1 — 170-fold higher, 518 nM
- CCCCNC(=O)N(CC(C)C)C[C@@H](O)[C@H](Cc1ccccc1)NC(=O)[C@H](CC(N)=O)NC(=O)OCc1ccccc1 — 310-fold higher, 940 nM
- CC(C)CN(C[C@@H](O)[C@H](Cc1ccccc1)NC(=O)[C@H](CC(N)=O)NC(=O)OCc1ccccc1)C(=O)NC(C)C — 87-fold higher, 260 nM
- C[C@H](c1ccccc1)N(C[C@@H](O)[C@H](Cc1ccccc1)NC(=O)[C@H](CC(N)=O)NC(=O)OCc1ccccc1)C(=O)NC(C)(C)C — 2200-fold higher, 6500 nM
- CC(C)(C)NC(=O)N(CC1CCCCC1)C[C@@H](O)[C@H](Cc1ccccc1)NC(=O)[C@H](CC(N)=O)NC(=O)c1ccc2ccccc2n1 — 1.7-fold higher, 5 nM
- CC(C)CN(C[C@H](O)[C@H](Cc1ccccc1)NC(=O)[C@H](CC(N)=O)NC(=O)c1ccc2ccccc2n1)C(=O)NC(C)(C)C — 3300-fold higher, 10000 nM
- C[C@@H](c1ccccc1)N(C[C@@H](O)[C@H](Cc1ccccc1)NC(=O)[C@H](CC(N)=O)NC(=O)OCc1ccccc1)C(=O)NC(C)(C)C — 1700-fold higher, 5100 nM
- CCNC(=O)N(CC(C)C)C[C@@H](O)[C@H](Cc1ccccc1)NC(=O)[C@H](CC(N)=O)NC(=O)OCc1ccccc1 — 110-fold higher, 330 nM
- CCCC[C@@H](CN[C@@H](CCCC)C(=O)N[C@@H](CCC(N)=O)C(=O)N[C@@H](CCCNC(=N)N)C(N)=O)NC(=O)[C@@H](NC(=O)[C@@H](NC(C)=O)[C@@H](C)O)[C@@H](C)CC — 630-fold higher, 1900 nM
- CC(C)(C)NC(=O)N(Cc1ccncc1)C[C@@H](O)[C@H](Cc1ccccc1)NC(=O)[C@H](CC(N)=O)NC(=O)OCc1ccccc1 — 35-fold higher, 105 nM
